High-throughput results from PubChem.
Most compounds without a hit are left out; they make up all but 2.3% or so of the library.
UBC13 polyUb: UBC13 polyubiquitin chain formation inhibitors, primary screen, biochemical, TR-FRET, uHTS; Ubiquitin-conjugating enzyme E2 N (Homo sapiens), P61088; inhibition, % at 20 µM; 330,000 compounds, 0.47% hits; AID 485273, 2010; in the data active = inhibition above about 45%, passing the limit was not always enough; inconclusive = no clear call, values can overlap the other calls
Target sequence (P61088 whole entry, looked up): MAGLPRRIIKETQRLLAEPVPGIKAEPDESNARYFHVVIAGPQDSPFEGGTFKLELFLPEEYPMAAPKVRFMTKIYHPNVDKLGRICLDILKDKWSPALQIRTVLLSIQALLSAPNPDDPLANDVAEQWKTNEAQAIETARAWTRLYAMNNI
Fh CTSL1 inh: Fasciola hepatica cathepsin L1 inhibitors, primary screen, counter-screen for PFM18AAP inhibitor project, biochemical, QFRET, fluorogenic peptide substrate | recombinant F. hepatica cathepsin L1, Z-Leu-Arg-MCA fluorescence | inhibition, % at 5.96 µM | 300,000 compounds, 0.49% hits;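 active = inhibition above the mean of all tested compounds plus 3 SD, set per screening campaign, cut at about 17% in these data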;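 also: 0% = plate median of test compound wells and 100% = 1 µM Z-Phe-Ala-diazomethylketone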
UCH37 inh: inhibitors of human UCH37 deubiquitinase, primary screen, biochemical, Ub-AMC cleavage, fluorescence; AID 588478, 2011; inhibition, % (concentration not given with the values); 330,000 compounds, 0.33% hits; purified proteasome/UCH37;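 active = mean inhibition over replicate wells above about 20%, limit read from the data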;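 also: 0% = compound-free wells with enzyme and 100% = wells lacking proteasome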
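Signal – fluorescence, ex 355 nm, em 460 nm · System – Proteasome-bound UCH37 · Input – 0.15 nM proteasome as dispensed · Timing – 30 min preincubation with enzyme, 25 min cleavage at room temperature · Read-out basis – percent inhibition of cleavage signal versus uninhibited and no-proteasome wells · Medium – Tris-HCl pH 7.4 with ATP-MgCl2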
PREPL inh: PREPL enzyme inhibitors, primary screen, biochemical, fluorescence polarization | Prolyl endopeptidase-like (Homo sapiens), Q4J6C6 | recombinant PREPL, fluorescence polarization activity-based probe | inhibition, % at 5.96 µM | 320,000 compounds, 0.68% hits; in the data active = inhibition above about 43%;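 also: 0% = enzyme with DMSO and 100% = wells lacking enzyme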
PP1 inh: PP1-alpha phosphatase inhibitors, primary screen, counter-screen for PP5 inhibitor project, biochemical, fluorescence, OMFP substrate, single point; AID 2235, 2010; purified PP1alpha; 320,000 compounds, 0.9% hits; Serine/threonine-protein phosphatase PP1-alpha catalytic subunit (Homo sapiens), P62136; inhibition, % at 6.7 µM;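 active = inhibition above the mean inhibition of all tested compounds plus 3 SD, computed separately for each screening campaign, cut at about 15% in these data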
Target sequence (P62136 whole entry, looked up): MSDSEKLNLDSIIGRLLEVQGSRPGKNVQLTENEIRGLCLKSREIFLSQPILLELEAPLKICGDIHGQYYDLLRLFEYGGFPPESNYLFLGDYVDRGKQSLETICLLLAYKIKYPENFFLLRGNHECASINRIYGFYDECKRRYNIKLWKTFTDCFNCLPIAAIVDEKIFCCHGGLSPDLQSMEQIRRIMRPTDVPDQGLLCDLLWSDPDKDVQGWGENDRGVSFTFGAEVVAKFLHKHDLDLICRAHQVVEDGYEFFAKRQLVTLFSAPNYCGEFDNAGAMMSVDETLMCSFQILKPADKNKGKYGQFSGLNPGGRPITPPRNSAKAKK
PP5 inh: PP5 phosphatase inhibitors, primary screen, biochemical, fluorescence; 320,000 compounds, 0.18% hits; inhibition, % at 6.7 µM; Serine/threonine-protein phosphatase 5 (Homo sapiens), P53041; purified PP5c, OMFP substrate fluorescence; AID 1987, 2009;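 active = inhibition above the campaign's mean inhibition across all tested compounds plus 3 SD, cut at about 9.5% in these data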;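 also: 0% = DMSO only and 100% = 100 µM cantharidin control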
Casp3 counter: CASP3 inhibitor validation, counterassay for project on UBE2N polyubiquitination blockers, biochemical, one dose; shares compounds with UBC13 polyUb; Recombinant caspase-3, Caspase-Glo 3/7 luminescence, 60 min; inhibition, % at 20 µM; 1,400 compounds, 4% hits; AID 488856, 2010;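 active = mean inhibition across replicates above about 26%, limit read from the data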;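 also: plate controls were DMSO with caspase-3 for no effect and DMSO wells lacking enzyme for full effect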
UBC13 conf: UBC13 polyubiquitination inhibitors, single-point retest, confirmation, biochemical, TR-FRET, single concentration; shares compounds with UBC13 polyUb; inhibition, % at 10 µM; 1,400 compounds, 68% hits; AID 488859, 2010; in the data active = inhibition above about 45%; inconclusive = no clear call, values can overlap the other calls
Active calls of the source: *; ? = inconclusive; . = not tested or not shown.

SMILES	UBC13 polyUb	Fh CTSL1 inh	UCH37 inh	PREPL inh	PP1 inh	PP5 inh	Casp3 counter	UBC13 conf
COC(=O)C1=C(C)N(Cc2ccccc2)C(=NCc2ccc(OC)cc2)N[C@H]1c1cccc(F)c1	74*	7	-1	-22	3	-6	3	66*
CCC(C)(C)NC(=O)C(c1ccc(C)o1)N(Cc1ccc2c(c1)OCO2)C(=O)c1snc(C(N)=O)c1N (stereo not drawn)	78*	5	-12	4	1	1	-3	86*
CNc1oc(-c2ccccc2)nc1S(=O)(=O)c1ccc(C)cc1	-6	0	0	2	2	2	.	.
c1cnc2ccc3ncccc3c2c1	-8	-4	5	11	0	-4	.	.
NC(=S)NN=Cc1cc([N+](=O)[O-])ccc1Cl	.	.	4	.	.	.	.	.
C(=NNc1ncnc2sc3c(c12)CCC3)c1ccncc1	.	.	16	.	.	.	.	.
Cc1cccc(NC(=S)NN=Cc2ccc3c(c2)OCO3)c1	.	.	3	.	.	.	.	.
CC(=O)N1CCN(c2ccc(NCc3ccco3)cc2)CC1	-14	.	2	8	-1	-1	.	.
OC(CNCC1CCCO1)Cn1c2ccc(Cl)cc2c2cc(Cl)ccc21 (stereo not drawn)	49*	3	6	-13	11	4	-3	89*
Cc1cc(Nc2ccc(Cl)cc2)nc(NCc2ccccc2)n1	72*	-13	-32	2	17*	8	2	84*
COc1ccc(S(=O)(=O)N2CCN(c3ccc4nnc(-c5ccc(F)cc5)n4n3)CC2)cc1	46*	0	0	-15	6	3	3	30
CN(C)c1nc(NCc2ccccc2)nc(NN=Cc2ccc(Br)cc2)n1	.	.	6	.	.	.	.	.
O=C(CSCc1ccc([N+](=O)[O-])cc1)N/N=C/c1ccncc1	68*	2	.	-6	0	0	-5	75*
CC(=NOC(=O)c1ccc(Cl)c(Cl)c1)c1sc(C)nc1C	.	.	7	.	.	.	.	.
C=CCSC(=Nn1cnc2ccccc2c1=O)N1CCCCC1	.	.	5	.	.	.	.	.
Cc1nc2ccccc2c(=O)n1NC(=O)/C=C/c1ccc(Br)cc1	60*	-7	-2	-28	-1	1	7	53*
CN(C)CCCNc1nc2sc3c(c2c(=O)n1CCc1ccccc1)CCCCC3	49*	2	3	68*	3	1	-1	73*
COc1ccccc1C=NNC(=O)c1ccc(COc2ccc(C)c(C)c2)o1	.	.	2	.	.	.	.	.
COC(=O)c1ccc(-c2ccco2)n1Cc1ccccc1Cl	3	-2	-3	-6	0	2	.	.
CCc1ccc(N(C(=O)c2snc(C(N)=O)c2N)C(C(=O)NCC2CCCO2)c2ccco2)cc1 (stereo not drawn)	61*	2	9	-5	-2	3	1	59*
Oc1[nH]c2ccccc2c1N=NC(=S)NCCc1ccccc1	.	-1	2	6	5	2	.	.
